Assay outcomes deposited in PubChem by several laboratories.
Hits are enriched below; roughly 2.4% of the tested compounds scored in any of these assays.
PRMT1 FP inh: blocks human protein arginine methyltransferase 1; hit rate 1.3% among 370,000; recombinant PRMT1, activity-based probe fluorescence polarization; inhibition, % at 2.79 µM;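 active = inhibition above about 21% made by adding two undisclosed values, limit read from the data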
Target sequence (Q99873 whole entry, looked up): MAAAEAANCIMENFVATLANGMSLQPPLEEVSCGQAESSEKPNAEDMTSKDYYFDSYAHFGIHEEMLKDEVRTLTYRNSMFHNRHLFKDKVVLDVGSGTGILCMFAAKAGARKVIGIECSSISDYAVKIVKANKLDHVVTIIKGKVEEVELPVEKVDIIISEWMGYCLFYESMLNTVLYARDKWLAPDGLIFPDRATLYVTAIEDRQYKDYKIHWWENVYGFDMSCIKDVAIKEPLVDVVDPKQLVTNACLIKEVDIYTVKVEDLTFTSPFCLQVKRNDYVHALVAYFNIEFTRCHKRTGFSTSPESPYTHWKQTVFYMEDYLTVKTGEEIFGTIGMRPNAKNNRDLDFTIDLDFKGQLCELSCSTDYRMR
SIAE primary: human SIAE inhibition, primary screen | SIAE FP-Rh probe binding, fluorescence polarization | AID 1053197 | inhibition, % at 9.66 µM | hit rate 0.69% among 370,000;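 active = inhibition above a cutoff: mean of compounds within the control limits plus 3 SD of those, cut at about 17% in these data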
HTRA1 inh: blocks human HTRA1 serine peptidase. Q92743. recombinant HTRA1, FP-rhodamine activity-based probe, fluorescence polarization. inhibition, % at 5.96 µM. hit rate 0.5% among 340,000. AID 504803; in the data active = inhibition above about 36%
mABHD4 FP: inhibitors of mouse ABHD4 | hit rate 0.54% among 370,000 | inhibition, % at 8.92 µM | purified mABHD4, FP-Rh probe fluorescence polarization | Q8VD66;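 active = inhibition exceeding the mean over every tested compound plus 3 SD, cut at about 30% in these data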
Target sequence (Q8VD66 whole entry, looked up): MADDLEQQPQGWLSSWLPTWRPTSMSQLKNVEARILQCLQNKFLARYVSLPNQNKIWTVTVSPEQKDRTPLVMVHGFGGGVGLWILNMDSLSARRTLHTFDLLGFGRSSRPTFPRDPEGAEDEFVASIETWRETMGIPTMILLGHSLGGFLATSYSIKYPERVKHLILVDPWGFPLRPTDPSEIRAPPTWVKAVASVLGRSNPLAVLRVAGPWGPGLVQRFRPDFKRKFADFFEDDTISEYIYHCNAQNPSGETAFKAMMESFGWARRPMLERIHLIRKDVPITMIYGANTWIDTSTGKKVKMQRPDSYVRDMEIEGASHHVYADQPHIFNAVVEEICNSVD
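Assay system: wild-type mouse ABHD4 protein; compound: single nominal dose of 8.92 µM, 0.89% DMSO final; schedule: 45 min + 60 min at 25 °C; measured by: FP readout, ex 525 nm / em 598 nm; evaluation: % inhibition of FP-Rh probe binding versus controls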
GASC-1 inh: human JMJD2C demethylase inhibition | GST-JMJD2C(1-420) H3K9me3 demethylation, DELFIA europium | Q9H3R0 | inhibition, % at 2.35 µM | AID 2099 | hit rate 0.069% among 330,000;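 active = more than half of a compound's replicate wells show inhibition beyond 50%, single wells judged on their own value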;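 also: signal counts dimethyl H3K9 product captured on neutravidin plate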
PRMT1 confirm: confirmation of human PRMT1 inhibitors | shares compounds with PRMT1 FP inh | recombinant His-PRMT1, activity-based probe fluorescence polarization | inhibition, % at 2.79 µM | hit rate 42% among 3,300 | AID 687036;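 active = mean inhibition across replicates above the hit cutoff derived for the earlier primary screen, cut at about 22% in these data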
Large screens that a line does not name were inactive (follow-up assays come after a bar, where shown).

O=C(CC(Nc1cccc(Cl)c1Cl)C(=O)O)c1ccccc1 (stereo not drawn)	PRMT1 FP inh 29 | PRMT1 confirm inactive
CCN(C[C@H]1N[C@@](C)(C(=O)OC)[C@H]2C(=O)N(C)C(=O)[C@@H]12)C(=O)Nc1ccc(F)cc1	none
N#CC1=C(N)NC(=S)C(C(N)=O)C1c1ccc([N+](=O)[O-])cc1 (stereo not drawn)	PRMT1 FP inh 67 | PRMT1 confirm inactive
Cc1ccc(N2C(=O)CC(Sc3ccccc3C(=O)O)C2=O)c([N+](=O)[O-])c1 (stereo not drawn)	PRMT1 FP inh 63 | PRMT1 confirm 65
COc1cccc(Nc2n[nH]c(=S)s2)c1	PRMT1 FP inh 43 | PRMT1 confirm 36
COc1ccc2c(c1)CC/C(=C\c1ccc(C)o1)C2=O	PRMT1 FP inh 39 | PRMT1 confirm inactive
CCOc1ccccc1/C=N/NC(=O)c1c(C)nc2ccc(Br)cn12	none
CC1CCN(C(=O)COC(=O)/C=C/c2ccc(Br)o2)CC1	PRMT1 FP inh 36 | PRMT1 confirm inactive
CCOc1ccc(C(=O)NC2C(=O)N3C(C(=O)O)=C(COC(C)=O)CSC23)cc1OCC (stereo not drawn)	PRMT1 FP inh 27 (no result: GASC-1 inh) | PRMT1 confirm inactive
C=CS(=O)(=O)c1sc(Cl)c(N2CCOCC2)c1[N+](=O)[O-]	PRMT1 FP inh 68.1 | PRMT1 confirm 81.7
CC(C)N(CCC(=O)c1ccc2ccccc2c1)Cc1ccccc1	PRMT1 FP inh 54.3 | PRMT1 confirm 71.4
CCC1CCCCN1S(=O)(=O)c1ccc(NC(=O)c2nc(S(C)(=O)=O)ncc2Cl)cc1 (stereo not drawn)	PRMT1 FP inh 50 | PRMT1 confirm 47
Cc1cccc(NC(=O)C2C3C=CC(O3)C2C(=O)O)c1C (stereo not drawn)	PRMT1 FP inh 33 | PRMT1 confirm inactive
Cc1cccc(NC(=O)Cn2nnc(-c3ccccc3F)n2)c1C	none (no result: HTRA1 inh, GASC-1 inh)
CCCCNC(=O)C[C@H]1C[C@@]2(C(=O)OC)C(=C[C@H](C(C)(C)C)O[C@@H]2C)N(Cc2cccc3ccccc23)C1=O	none (no result: HTRA1 inh, GASC-1 inh)
CCOC(=O)[C@@]12CCC3=C1N(CCC3)C(=O)[C@H](CC(=O)N1CCN(C(=O)C3CC3)CC1)C2	none (no result: HTRA1 inh, GASC-1 inh)
O=C(CN1CCN(c2ccc(O)cc2)CC1)NCC(=O)Nc1ccc(F)c(F)c1F	PRMT1 FP inh 37 | PRMT1 confirm inactive
O=C(c1ccccc1)N1CCN(C(=O)c2nn3c(C(F)(F)F)cc(-c4ccco4)nc3c2Br)CC1	PRMT1 FP inh 30 | PRMT1 confirm inactive
O=C(NC(=S)Nc1nc(-c2ccccc2)cs1)c1cccs1	none
CC(C)(C)S(=O)N1Cc2cc(C(=O)N3CCc4ccccc4C3)nc(-c3cccc(-c4ccncc4)c3)c2[C@H]1CCO (stereo partly drawn)	none (no result: HTRA1 inh, GASC-1 inh)
Cc1nnc(SCC2=C(C(=O)O)N3C(=O)C(NC(=O)Cn4nc(C(F)F)cc4C)C3SC2)s1 (stereo not drawn)	PRMT1 FP inh 25 | PRMT1 confirm 29
Cc1cc(C)c2ccc(=S)[nH]c2n1	PRMT1 FP inh 38 | PRMT1 confirm inactive
COc1cccc(C=NNC(=O)CSc2nc3ccccc3[nH]2)c1O	none (no result: HTRA1 inh, GASC-1 inh)
O=C(NCCc1c[nH]c2ccccc12)c1ccccc1	none
Nc1c(N2CCOCC2)cc(Cl)c2nonc12	none
Cc1cc(C)cc(OCCCN2CCC(C(O)(c3ccccc3)c3ccccc3)CC2)c1	none (no result: HTRA1 inh, GASC-1 inh)
Cc1nnc(SCC(=O)Nc2sc3c(c2C(N)=O)CCC(C)C3)[nH]c1=O (stereo not drawn)	PRMT1 FP inh 26 (no result: GASC-1 inh) | PRMT1 confirm 51
CCOc1ccc2nc(S(=O)(=O)NC(=O)C3(C)CCN3C(=O)c3c(C)noc3C)sc2c1 (stereo not drawn)	none (no result: HTRA1 inh, GASC-1 inh)
Nc1cccn2c(-c3ccc(Cl)cc3)cnc12	PRMT1 FP inh 42 | PRMT1 confirm inactive
COC(=O)CSc1nnc(-c2cnccn2)n1C	none
O=C(CC(Nc1ccccc1Cl)C(=O)O)c1ccccc1 (stereo not drawn)	PRMT1 FP inh 31 | PRMT1 confirm inactive
Cc1ccc(-c2nc(N)sc2CC(=O)OCC(=O)N2C(C)CCCC2C)cc1 (stereo not drawn)	PRMT1 FP inh 49 | PRMT1 confirm inactive
O=C(NO)c1cc(OCC(F)(F)F)ccc1OCC(F)(F)F	none
c1ccc(-c2ccnc3nc(N4CCN(c5ccccc5)CC4)nn23)cc1	none
CCO/C(C)=N/Oc1cnc2ccccc2c1	none (no result: HTRA1 inh, GASC-1 inh)
O=C(Nc1ccccc1-c1ccccc1)c1ccccc1	none
C[C@H](c1ccccc1)N1C[C@@H](COCc2ccccc2)Oc2cccc(N3CCCCC3)c2S1(=O)=O	none (no result: HTRA1 inh, GASC-1 inh)
S=P(N1CC1)(N1CC1)N1CC1	PRMT1 FP inh 39.6 (no result: GASC-1 inh) | PRMT1 confirm inactive
c1coc(C2Nc3cccc4cccc(c34)N2)c1	none (no result: PRMT1 FP inh, SIAE primary, HTRA1 inh, mABHD4 FP)
Cc1ccccc1S(=O)(=O)N1CCCc2nc(-c3ccc(Br)cc3)ccc21	none (no result: HTRA1 inh, GASC-1 inh)
CC(CNC(=O)[C@@H](Cc1ccccc1)NC(=O)CC[C@H]1O[C@@H](n2ccc(=O)[nH]c2=O)[C@H](O)[C@@H]1O)c1ccccc1 (stereo partly drawn)	none (no result: HTRA1 inh, GASC-1 inh)
Oc1c(N=Nc2ccccc2)sc2ccccc12	none
COc1ccc(-c2cn(-c3ccc(C)c(C)c3)c(=S)[nH]2)cc1OC	PRMT1 FP inh 31 | PRMT1 confirm inactive
CS(=O)(=O)c1ncc(Cl)c(C(=O)Nc2ccc3ccccc3c2)n1	PRMT1 FP inh 50 | PRMT1 confirm 35
CC(C)n1c(=S)[nH]c2c1c(=O)[nH]c(=O)n2C	PRMT1 FP inh 45 | PRMT1 confirm 47
Cc1ccc(CN(C)C(=O)c2ccccc2Oc2ccccc2)o1	PRMT1 FP inh 34 | PRMT1 confirm inactive
CC(C)C[C@H]1COc2cccc(F)c2S(=O)(=O)N1Cc1cn(CC2CCCCC2)nn1	none (no result: HTRA1 inh, GASC-1 inh)
CC(=O)Nc1ccc(NC(=O)C(C)OC(=O)/C(C#N)=C/c2ccc(N(C)C)cc2)cc1 (stereo not drawn)	PRMT1 FP inh 30 | PRMT1 confirm 39
O=C(O)CN1C(=O)/C(=C\C(Br)=C\c2ccccc2)SC1=S	PRMT1 FP inh 31 | PRMT1 confirm 33
CCCc1nc2ccc(Cl)cn2c1Cc1cccc(Cl)c1	none (no result: HTRA1 inh, GASC-1 inh)
O=[N+]([O-])c1cccc(C(=S)N2CCN(c3ccccc3)CC2)c1	PRMT1 FP inh 35 | PRMT1 confirm inactive
Cc1oc2cc(O)cc(C)c2c(=O)c1-c1cnn(-c2ccccc2)c1	none
O=C(Nc1cc(S(=O)(=O)N2CCOCC2)ccc1N1CCCC1)c1cc2c(s1)CCCC2	none (no result: HTRA1 inh, GASC-1 inh)
O=C(O)c1cc(N=Nc2c(O)ccc3ccccc23)cc(C(=O)O)c1	none (no result: GASC-1 inh)
O=S1(=O)c2c(NCc3ccco3)cccc2Oc2ccccc2CN1Cc1cn(Cc2ccc(F)cc2)nn1	none (no result: HTRA1 inh, GASC-1 inh)
Oc1ccccc1C=Nc1cccc2ccccc12	none
CCCCN=C(N)NC(=O)OCc1ccccc1	none (no result: HTRA1 inh, GASC-1 inh)
